Reference: ChEMBL document CHEMBL1133515, “Hydrolytic stability versus ring size in lactams: implications for the development of lactam antibiotics and other serine protease inhibitors” (J Med Chem, 2000)

Experiments:
Type in all cases: ADME
[1] = Compound was evaluated for the second order hydrolysis rate constant
How it was run: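 Amides were reacted with NaOD in D2O under second-order conditions. Concentrations of amide and hydroxide were tracked over reaction time. k2 was taken from the gradient of a plot of the log of the lactam/hydroxide concentration ratio against time, using the second-order rate law with the starting amide and NaOD concentrations.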

[2] = Compound was evaluated for rate of hydrolysis expressed in hours at a pH of 12.; conditions: pH 12
How it was run: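 Deuterated phosphate buffer at pH 12 was made from 1 M K2DPO4 in D2O, with pH adjusted using 10 M KOD. Lactams were dissolved in it at 0.10 and 0.50 M. Hydrolysis was followed over time, and a rate constant per hour was derived.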

[3] = Compound was evaluated for rate of hydrolysis expressed in hours at a pH of 7.5; conditions: pH 7.5
How it was run: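 Pseudo-first-order hydrolysis was run in 0.33 M phosphate buffer at pH 7.5 in D2O, made by mixing Na2DPO4 and KD2PO4 solutions. The pH was checked potentiometrically. The rate constant was expressed per hour.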

Row | k2 [1] | k [2] | k [3] | Structure (SMILES)
1 | 0.000121 M⁻¹ s⁻¹ | 0.000648 h⁻¹ |  | O=C1CCCCN1
2 | 1.36e-07 M⁻¹ s⁻¹ |  |  | O=C1CCCCCCN1
3 | 2.72e-07 M⁻¹ s⁻¹ |  |  | O=C1CCCCCCCN1
4 | 0.000237 M⁻¹ s⁻¹ | 0.00103 h⁻¹ |  | O=C1CCN1
5 | 3.21e-06 M⁻¹ s⁻¹ |  |  | O=C1CCCCCN1 [CAPROLACTAM]
6 |  | 2.3 h⁻¹ | 0.00337 h⁻¹ | CC1(C)S[C@@H]2[C@H](NC(=O)Cc3ccccc3)C(=O)N2[C@H]1C(=O)[O-].[K+] [PENICILLIN G POTASSIUM]

Row | Structure (SMILES) | k2 [1] | k [2] | k [3]
7 | CNC(C)=O | 3.32e-06 M⁻¹ s⁻¹ |  | 
8 | O=C1CCCN1 [2-PYRROLIDONE] | 5.59 M⁻¹ s⁻¹ |  | 
